According to ChEMBL document CHEMBL1124674, “Chemical and biological properties of a new series of cis-diammineplatinum(II) antitumor agents containing three nitrogen donors: cis-[Pt(NH3)2(N-donor)Cl]+” (J Med Chem, 1989):

Assays:
Assay type in all cases: functional, organism-based
Mus musculus [1] = test: Compound is tested against sarcoma 180 ascites (S180a) in female CFW mice, and evaluated for the best percent of increase in life span at optimal dose of 8 mg/kg; parameters: dose 8 mg/kg
Outline: (§1)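 Female CFW mice (18-25 g) were inoculated ip with 2×10^6 S180a cells on day 0. Single ip dose in 0.5 mL water on day 1, over 6 dose-doublings up to 320 mg/kg, 6 mice per dose. Controls got water; the cisplatin control got 8 mg/kg in 0.15 M NaCl. Run for twice control MST, with survivors counted dead then. %ILS, ≥50% = active.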

Mus musculus [2] = test: Compound is tested against sarcoma 180 ascites (S180a) in female CFW mice, and evaluated for the best percent of increase in life span at optimal dose of 80 mg/kg; parameters: dose 80 mg/kg; outline: as §1
Mus musculus [3] = test: Compound is tested against sarcoma 180 ascites (S180a) in female CFW mice, and evaluated for the best percent of increase in life span at optimal dose of 40 mg/kg; parameters: dose 40 mg/kg; outline: as §1
Mus musculus [4] = test: Compound is tested against sarcoma 180 ascites (S180a) in female CFW mice, and evaluated for the best percent of increase in life span at optimal dose of 160 mg/kg; parameters: dose 160 mg/kg; outline: as §1
Mus musculus [5] = test: Compound is tested against sarcoma 180 ascites (S180a) in female CFW mice, and evaluated for the best percent of increase in life span at optimal dose of 320 mg/kg; parameters: dose 320 mg/kg; outline: as §1

In the case of CISPLATIN, the ILS (Mus musculus [1]) is reported as 81%.
[Pt(NH3)2(N1-pyridine)Cl]Cl gave an ILS (Mus musculus [2]) of 17%.
Work on cis[Pt(NH3)2(N1-3-hydroxypyridine)Cl]Cl yielded an ILS (Mus musculus [2]) of 69%.
In the case of cis[Pt(NH3)2(N1-4-bromopyridine)Cl]Cl, the ILS (Mus musculus [2]) is reported as 102%.
Work on cis[Pt(NH3)2(N1-4-chloropyridine)Cl]Cl yielded an ILS (Mus musculus [3]) of 77%.
In the case of cis[Pt(NH3)2(N1-4-methylpyridine)Cl]Cl, the ILS (Mus musculus [3]) is reported as 83%.
With “cis[Pt(NH3)2(N1-6-methoxy-3-hydroxy-hydroxypyridine)Cl]Cl H2O” the ILS (Mus musculus [2]) was 93%.
For “cis[Pt(NH3)2(N1-6-methyl-hydroxypyridine)Cl]Cl”, the ILS (Mus musculus [4]) was 93%.
Work on cis[Pt(NH3)2(N1-cytisine)Cl]Cl yielded an ILS (Mus musculus [2]) of 92%.
Substance “cis[Pt(NH3)2(N1-hydroxypyridine)Cl]Cl H2O” has an ILS (Mus musculus [4]) of 97%.
Work on “cis[Pt(NH3)2(N1-methyl isonicotinate)Cl]Cl” yielded an ILS (Mus musculus [2]) of 31%.
Work on cis[Pt(NH3)2(N1-pyridine)Cl]Cl yielded an ILS (Mus musculus [2]) of 26% and an ILS (Mus musculus [3]) of 103%.
For “cis[Pt(NH3)2(N3-1-beta-D-arabinofuranosylcytocin)Cl]NO3.H2O”, the ILS (Mus musculus [4]) was 51%.
cis[Pt(NH3)2(N3-1-methylcytosine)Cl]NO3 showed an ILS (Mus musculus [3]) of 73%.
For cis[Pt(NH3)2(N3-2,deoxycytidine)Cl]Cl, the ILS (Mus musculus [2]) was 85%.
Substance cis[Pt(NH3)2(N3-5-methylcytosine)Cl]NO3 has an ILS (Mus musculus [4]) of 84%.
cis[Pt(NH3)2(N3-cytidinepyridine)Cl]NO3 showed an ILS (Mus musculus [5]) of 30%.
With “cis[Pt(NH3)2(N7-2,deoxyguanosine)Cl]NO3; H2O” the ILS (Mus musculus [2]) was 88%.
Substance cis[Pt(NH3)2(N7-guanosine)Cl]NO3 has an ILS (Mus musculus [4]) of 79%.
